# ChEMBL document CHEMBL4346727, “Synthesis and pharmacological evaluation of novel N-Mannich bases derived from 5,5-diphenyl and 5,5-di(propan-2-yl)imidazolidine-2,4-dione core” (Bioorg Med Chem Lett, 2019)
# The source made the active and inactive calls. The rule behind the calls is not given here.
# Assays:
# [1] = test system: Mus musculus; experiment: Anticonvulsant activity in CD1 mouse assessed as protection against 32 mA current-induced seizure at 100 mg/kg, ip measured after 30 mins by 6 Hz psychomotor seizure test
# [2] = Protection index, ratio of TD50 for neurotoxicity in po dosed Sprague-Dawley rat by rotarod test to ED50 for anticonvulsant activity in po dosed Sprague-Dawley rat by maximal electroshock seizure test; format: toxicity, organism-based; conditions: in vivo, read-out: Ratio TD50/ED50
# [3] = Neurotoxicity in CD1 mouse at 25 mg/kg, ip measured after 1 hr by rotarod test; conditions: in vivo
# [4] = test system: Mus musculus; experiment: Anti-inflammatory activity in CD1 mouse model assessed as formalin-induced nociception by measuring AUC during inflammatory phase at 11 mg/kg, ip measured for 5 mins by formalin test relative to control; format: functional
# [5] = Neurotoxicity in ip dosed CD1 mouse model by rotarod test; format: toxicity, organism-based; conditions: in vivo
# [6] = test system: Mus musculus; experiment: Anticonvulsant activity in ip dosed CD1 mouse assessed as protection against 32 mA current-induced seizure by 6 Hz psychomotor seizure test; format: functional
# In short: (§1)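 Median effective doses were quantified in the maximal electroshock, subcutaneous pentylenetetrazole and 6 Hz tests after intraperitoneal dosing in mice or oral dosing in rats, at the time of peak effect. ED50 values are reported with ranges in parentheses.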
# [7] = test system: Mus musculus; experiment: Antiallodynic activity in CD1 mouse assessed as reduction in oxaliplatin-induced neuropathic pain in early phase by measuring paw withdrawal force at 11 mg/kg, ip measured after 3 hrs by Von Frey test relative to untreated control; format: functional; design: scale not given: the % may be the effect or the level left
# [8] = test system: Rattus norvegicus; experiment: Anticonvulsant activity in Sprague-Dawley rat assessed as protection against 150 mA current-induced seizure at 30 mg/kg, po measured after 1 hr by maximal electroshock seizure test; format: functional, organism-based
# In short: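 Rats received 30 mg/kg orally and were given maximal electroshock at 0.25, 0.5, 1, 2, 4 and 6 h. Read-out is the number of rats protected out of four.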
# [9] = Neurotoxicity in CD1 mouse at 50 mg/kg, ip measured after 4 hrs by rotarod test; conditions: in vivo
# [10] = test system: Mus musculus; experiment: Anticonvulsant activity in ip dosed CD1 mouse assessed as time to peak effect on protection against 50 mA current-induced seizures; format: functional
# In short: as §1
# [11] = test system: Rattus norvegicus; experiment: Anticonvulsant activity in po dosed Sprague-Dawley rat assessed as time to peak effect on protection against 150 mA current-induced seizures; format: functional
# In short: as §1
# [12] = test system: Mus musculus; experiment: Antiallodynic activity in CD1 mouse assessed as reduction in oxaliplatin-induced neuropathic pain in late phase by measuring paw withdrawal force at 11 mg/kg, ip measured after 7 days by Von Frey test relative to untreated control; format: functional; design: scale not given: the % may be the effect or the level left
# [13] = test system: Mus musculus; experiment: Anticonvulsant activity in CD1 mouse assessed as protection against subcutaneous pentylenetetrazole-induced seizures at 300 mg/kg, ip and measured after 4 hrs; format: functional, organism-based
# In short: (§2)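 Mice were screened after intraperitoneal doses of 30, 100 and 300 mg/kg in the maximal electroshock and subcutaneous pentylenetetrazole tests, examined at 0.5 and 4 h. The value recorded is the minimum dose showing activity. No activity up to 300 mg/kg is scored as absent.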
# [14] = test system: Mus musculus; experiment: Anticonvulsant activity in CD1 mouse assessed as protection against 32 mA current-induced seizure at 25 mg/kg, ip measured after 2 hrs by 6 Hz psychomotor seizure test
# [15] = Neurotoxicity in Sprague-Dawley rat at 30 mg/kg, po measured after 4 hr by rotarod test; format: toxicity, organism-based; conditions: in vivo
# In short: (§3)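 Rats given one oral dose of 30 mg/kg and tested on the rotarod at 0.25, 0.5, 1, 2, 4 and 6 h.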
# [16] = test system: Mus musculus; experiment: Anticonvulsant activity in CD1 mouse assessed as protection against 32 mA current-induced seizure at 100 mg/kg, ip measured after 2 hrs by 6 Hz psychomotor seizure test
# [17] = test system: Mus musculus; experiment: Anticonvulsant activity in ip dosed CD1 mouse assessed as protection against 50 mA current-induced seizure and measured after 4 hrs by maximal electroshock seizure test; format: functional; conditions: read-out: MED
# In short: as §2
# [18] = Neurotoxicity in po dosed Sprague-Dawley rat assessed as time to peak effect by rotarod test; format: toxicity, organism-based; conditions: in vivo
# [19] = test system: Rattus norvegicus; experiment: Anticonvulsant activity in po dosed Sprague-Dawley rat assessed as protection against subcutaneous pentylenetetrazole-induced seizures; format: functional
# [20] = test system: Rattus norvegicus; experiment: Anticonvulsant activity in po dosed Sprague-Dawley rat assessed as protection against 150 mA current-induced seizures; format: functional
# In short: as §1
# [21] = test system: Rattus norvegicus; experiment: Anticonvulsant activity in po dosed Sprague-Dawley rat assessed as time to peak effect on protection against 32 mA current-induced seizure by 6 Hz psychomotor seizure test; format: functional
# [22] = Neurotoxicity in po dosed Sprague-Dawley rat model by rotarod test; format: toxicity, organism-based; conditions: in vivo
# In short: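 Rats dosed orally; neurotoxicity scored on the rotarod. Screening used a fixed 30 mg/kg, with animals checked at 0.25, 0.5, 1, 2, 4 and 6 h; the reading is the number of four rats showing neurotoxicity. In quantitative runs, a median toxic dose (TD50, mg/kg) was determined after oral dosing at the time of peak effect.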
# [23] = Neurotoxicity in CD1 mouse at 50 mg/kg, ip measured after 2 hrs by rotarod test; conditions: in vivo
# [24] = Protection index, ratio of TD50 for neurotoxicity in ip dosed CD1 mouse by rotarod test to ED50 for anticonvulsant activity in CD1 mouse by 6 Hz psychomotor seizure test; format: toxicity, organism-based; conditions: in vivo, read-out: Ratio TD50/ED50
# [25] = test system: Mus musculus; experiment: Anticonvulsant activity in CD1 mouse assessed as protection against 32 mA current-induced seizure at 50 mg/kg, ip measured after 30 mins by 6 Hz psychomotor seizure test
# [26] = test system: Mus musculus; experiment: […] in CD1 mouse model assessed as formalin-induced nociception by measuring AUC during acute phase at 11 mg/kg, ip measured for 5 mins by formalin test relative to control; format: functional
# [27] = Neurotoxicity in Sprague-Dawley rat at 30 mg/kg, po measured after 30 mins by rotarod test; format: toxicity, organism-based; conditions: in vivo, 0.5 h
# In short: as §3
# [28] = Neurotoxicity in ip dosed CD1 mouse and measured after 0.5 hrs by rotarod test; format: toxicity, organism-based; conditions: in vivo
# In short: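 Mice dosed intraperitoneally at 30, 100 and 300 mg/kg, then tested on the rotarod at 0.5 h and 4 h. The value recorded is the minimum dose at which neurotoxicity appeared. A dash means no neurotoxicity at the top dose of 300 mg/kg.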
# [29] = Neurotoxicity in CD1 mouse at 50 mg/kg, ip measured after 1 hr by rotarod test; conditions: in vivo
# [30] = Neurotoxicity in CD1 mouse at 25 mg/kg, ip measured after 30 mins by rotarod test; conditions: in vivo, 0.5 h
# [31] = Neurotoxicity in Sprague-Dawley rat at 30 mg/kg, po measured after 15 mins by rotarod test; format: toxicity, organism-based; conditions: in vivo, 0.25 h
# In short: as §3
# [32] = Neurotoxicity in CD1 mouse at 25 mg/kg, ip measured after 2 hrs by rotarod test; conditions: in vivo
# [33] = Neurotoxicity in CD1 mouse at 50 mg/kg, ip measured after 15 mins by rotarod test; conditions: in vivo, 0.25 h
structure (smiles),measurement,setting,value
CN1CCN(CN2C(=O)NC(c3ccccc3)(c3ccccc3)C2=O)CC1,Activity,[1],Active
same,selectivity ratio,[2],> 13
same,Activity,[3],Non-Toxic
same,Activity,[4],90.3%
same,TD50,[5],75.5 mg/kg
same,ED50,[6],12.2 mg/kg
same,Activity,[7],53%
same,Activity,[8],Active
same,Activity,[9],Non-Toxic
same,Time,[10],4 h
same,Time,[11],2 h
same,Activity,[12],61%
same,Activity,[13],inactive
same,Activity,[14],inactive
same,Activity,[15],Non-Toxic
same,Activity,[16],Active
same,minimal effective dose,[17],10 mg/kg
same,Time,[18],2 h
same,ED50,[19],> 250 mg/kg
same,ED50,[20],38.5 mg/kg
same,Time,[21],2 h
same,TD50,[22],> 500 mg/kg
same,Activity,[23],Non-Toxic
same,selectivity ratio,[24],6.19
same,Activity,[25],Active
same,Activity,[26],67.52%
same,Activity,[27],Non-Toxic
same,minimal neurotoxic dose,[28],100 mg/kg
same,Activity,[29],Non-Toxic
same,Activity,[30],Non-Toxic
same,Activity,[31],Non-Toxic
same,Activity,[32],Non-Toxic
same,Activity,[33],Non-Toxic
